Data set [1] can be described thus: Selectivity index, ratio of IC50 for cytotoxic activity against mouse J774 cells to IC50 for antileishmanial activity against Leishmania amazonensis amastigotes. It counts as toxicity, cell-based. The conditions noted are these: read-out: Ratio IC50.
A short description of data set [2]: Selectivity index, ratio of IC50 for cytotoxic activity against mouse J774 cells to IC50 for antileishmanial activity against Leishmania donovani. Format: toxicity, cell-based. As to conditions: read-out: Ratio IC50.
The nature of data set [3]: Drug level in BALB/c mouse plasma at 40 mg/kg, po administered as single dose after 1 hr. It counts as ADME, organism-based. The essentials: (§1)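 Mice received a single oral dose of 100 μmol/kg (40 mg/kg). Compound levels in plasma, liver, spleen and kidney were measured at 1, 2 and 24 h post-dose and reported as concentrations. Values are means ± standard errors of triplicate determinations.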

The nature of data set [4]: Drug level in BALB/c mouse liver at 40 mg/kg, po administered as single dose after 24 hrs. Format: ADME, organism-based. As to conditions: read-out: Drug uptake. The essentials: as §1
A short description of data set [5]: Drug level in BALB/c mouse spleen at 40 mg/kg, po administered as single dose after 24 hrs. It counts as ADME, organism-based. As to conditions: read-out: Drug uptake. The essentials:
as §1

The nature of data set [6]: Drug level in BALB/c mouse spleen at 40 mg/kg, po administered as single dose after 1 hr. It counts as ADME, organism-based. The conditions noted are these: read-out: Drug uptake. In outline: as §1
Data set [7] has as its system Mus musculus. Briefly: Toxicity in BALB/c mouse assessed as drug tolerance at 30 mg/kg/day, ip for 5 days. Format: organism-based. The conditions noted are these: in vivo, 120 h. The essentials: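 Compound was dissolved in water and injected i.p. into healthy, uninfected BALB/c mice at 30 mg/kg/day once daily for 5 consecutive days to assess in vivo tolerability.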

The nature of data set [8]: Drug level in BALB/c mouse plasma at 40 mg/kg, po administered as single dose after 24 hrs. Format: ADME, organism-based. In outline: as §1
The nature of data set [9]: Drug level in BALB/c mouse liver at 40 mg/kg, po administered as single dose after 1 hr. Format: ADME, organism-based. The conditions noted are these: read-out: Drug uptake. The essentials:
as §1

Data set [10] concerns Leishmania amazonensis. Put plainly: Antileishmanial activity against beta-lactamase expressing Leishmania amazonensis amastigotes overnight infected in CD1 mouse macrophages incubated for 72 hrs by nitrocefin dye based assay in presence of posaconazole. Format: functional, organism-based.
Data set [11] relates to Leishmania amazonensis. Put plainly: Antileishmanial activity against Leishmania amazonensis infected in mouse peritoneal macrophages after 72 hrs using 2 hrs parasite exposed mouse peritoneal macrophages.

pIC50: −log10 of the molar value. A value given as a limit tells only on which side of the number the result lay.

For `COc1ccc(-n2cc(-c3ccc(NC(=N)c4ccccn4)cc3OC(C)C)nn2)cc1`, the selectivity ratio worked out at 5.5 in data set [1] and 10 in [2].

On to `CC(C)Oc1cc(NC(=N)c2ccccn2)ccc1-c1ccc(-c2ccccc2)s1`, for which the values for the selectivity ratio in data set [1] and in [2] were 3 and 3.1, respectively.

On to `CC(C)Oc1cc(NC(=N)c2ccccn2)ccc1-c1cnc(-c2ccccc2)o1`, for which the selectivity ratio in [1] came to 41; in data set [2] it was 24.

In the case of `CC(C)Oc1cc(NC(=N)c2ccccn2)ccc1-c1ccc(-c2ccccc2)o1.CS(=O)(=O)O`, the concentration at 1 h in data set [3] came out at 1900 nM; in data set [6] it was 4700 nM; in data set [9], 12600 nM. In addition, the concentration at 24 h in data set [4] turned out to be 600 nM; in data set [5], 600 nM; in [8] it was 140 nM. The selectivity ratio in data set [1] and in [2] was at least 25 each time. In [7], the Activity result is given as “Non-toxic”. The pIC50 in data set [10] is 7.26.

Turning to `CC(C)Oc1cc(NC(=N)c2ncccn2)ccc1-c1ccc(-c2ccccc2)o1`, the selectivity ratio in data set [1] came to 18; in data set [2], 27.

Regarding `CC(C)Oc1cc(NC(=N)c2ccccn2)ccc1-c1ccc(-c2ccco2)o1.Cl`, the selectivity ratio in data set [1] and in data set [2] was at least 25 throughout. For the same compound, in [7], the Activity result is “Non-toxic”.

For the compound `CS(=O)(=O)O.N=C(Nc1ccc(-c2ccc(-c3ccccc3)o2)c(OC2CCCC2)c1)c1ccccn1`, the selectivity ratio in data set [1] and in [2] was at least 25 in each case. The Activity entry in data set [7] is on record as “Non-toxic”.

In the case of `CC[C@@H]([C@H](C)O)n1ncn(-c2ccc(N3CCN(c4ccc(OC[C@@H]5CO[C@@](Cn6cncn6)(c6ccc(F)cc6F)C5)cc4)CC3)cc2)c1=O` [POSACONAZOLE], the negative-log IC50 (pIC50) in data set [11] was 5.80.

The values above are taken from ChEMBL document CHEMBL3792273, “Synthesis and pharmacological evaluation of mono-arylimidamides as antileishmanial agents” (Bioorg Med Chem Lett, 2016).
